Results gathered from unrelated publications.
Each line is one published result; the experiments were not run side by side.
Cell line: HepG2
Observed: cell growth or viability

N=C(N)NCc1ccc(NC(=O)C23CCC(C(=O)Nc4ccc(C5=CCN(C(=N)N)CC5)cc4)(CC2)CC3)cc1 — CC50 (MTS; 24 h): 253 µM
O=[N+]([O-])c1ccc(-c2nc3cccc(O)c3[nH]2)o1 — CC50 (resazurin; 72 h): 37 µM
COC(=O)c1c(C)ncn1CC(c1cn(C)c2ccccc12)c1cn(C)c2ccccc12 — CC50 (MTS; 24 h): > 20 µM
Cc1ccc(-c2nc(Nc3ccc(C(=O)N4CCC(N5CCCC5)CC4)cc3)ncc2Cl)s1 — CC50 (44 h): 9.3 µM
N=C(N)NCc1ccc(NC(=O)c2ccc(C(=O)Nc3ccc(C4=CCN(C(=N)N)CC4)cn3)cc2)cc1 — CC50 (MTS; 24 h): 353 µM
COC(=O)c1c(C)ncn1CC(c1c[nH]c2cc(Br)ccc12)c1c[nH]c2cc(Br)ccc12 — CC50 (MTS; 24 h): > 20 µM
CC(=O)Oc1ccccc1C(=O)O — CC50 (ATP luminescence): > 1000 µM
Cc1cn(CC(c2cn(C)c3ccccc23)c2cn(C)c3ccccc23)nn1 — CC50 (MTS; 24 h): > 20 µM
N=C(N)NCc1ccc(NC(=O)c2ccc(C(=O)Nc3ccc(C4=CCN(C(=N)N)CC4)nn3)cc2)cc1 — CC50 (MTS; 24 h): 326 µM
COc1ccc(NC(=O)N2CCCCN3[C@H](COCCC(=O)O)[C@H](c4ccc(C#Cc5ccccc5)cc4)[C@@H]3C2)cc1 — CC50: > 40 µM
N=C(N)NCc1ccc(NC(=O)c2ccc(C(=O)Nc3ccc(C4=CCN(C(=N)N)CC4)cc3)cn2)cc1 — CC50 (MTS; 24 h): 739 µM
COc1cc(/C=C/C(=O)CC(=O)/C=C/c2ccc(O)c(OC)c2)ccc1O — CC50 (MTT; 24 h): ~42 µM
CCc1ncn(CC(c2c[nH]c3ccc(C)cc23)c2c[nH]c3ccc(C)cc23)c1C(=O)OC — CC50 (MTS; 24 h): > 20 µM
Cc1cc(Nc2ccc(S(F)(F)(F)(F)F)cc2)n2ccnc2n1 — CC50: > 50 µM
O=C(NCCCN1CCOCC1)c1ccc(Nc2ncc(Cl)c(-c3ccc(Cl)s3)n2)cc1 — CC50 (44 h): 4.9 µM
CCOC(=O)c1c(C)ncn1CC(c1cn(C)c2ccc([N+](=O)[O-])cc12)c1cn(C)c2ccc([N+](=O)[O-])cc12 — CC50 (MTS; 24 h): > 20 µM
